Screening results from PubChem.
S100A4 inh HTS = inhibitors of human S100A4 binding to myosin IIA peptide; P26447; S100A4/TAMRA-MyoIIA peptide fluorescence polarization; inhibition, % at 10.7 µM; actives 0.14% (n = 360,000);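 active means mean inhibition of at least 70% across replicates, with every replicate also reaching that level; inconclusive means mean inhibition reaches 70% but some replicates fall short; inactive means mean inhibition below 70%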
Target sequence (P26447 whole entry, looked up): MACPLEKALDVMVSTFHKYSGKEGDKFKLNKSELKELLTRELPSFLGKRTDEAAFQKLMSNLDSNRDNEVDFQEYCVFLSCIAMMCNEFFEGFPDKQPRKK
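Test system: S100A4 monomer protein. Medium: HEPES buffer with Ca2+, pH 7.2. Reagent: fluorescent myosin IIA peptide, 5 nM. Compound dosing: single-point compound testing. Timing: 5 min between mix addition and reading. Benchmarks: DMSO neutral and TFP positive wells.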
Env fusion inh = HIV envelope-mediated fusion inhibition | HeLa-JRFL Env/CEM21 cell fusion, luciferase | inhibition, % at 12.3 µM | actives 1.1% (n = 360,000) | AID 651610;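 active means mean replicate inhibition score of at least 50 and every replicate individually at or above 50; inconclusive means only one of the two criteria met; inactive means mean below 50 and not all replicates reaching 50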;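 further: 0% = plate neutral controls and 100% = maraviroc near 300 nM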
E-sel inducer = induces E-selectin expression in human endothelial cells. P16581. actives 0.37% (n = 260,000). AID 686992. HUVEC E-selectin immunofluorescence imaging; normalized: neutral wells 0, TNF-alpha wells 100. activation, % at 7.58 µM;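 active means mean E-selectin-positive cell signal at least 10% of the positive control, reached in at least 60% of replicates, without over 20% cell loss; inconclusive means no rule given, readout overlaps actives, possibly toxicity-flagged; inactive means the rest, including those meeting only one limit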
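System: HUVEC / Compound: single concentration / Signal: immunofluorescence imaging / Read-out: percent E-selectin-positive cells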
F508del corr = CFTR F508del correction in bronchial cells. CFBE cells, YFP halide quenching; stimulated with forskolin plus potentiator P3; % fluorescence drop versus neutral controls. activity (quench increase), % at 7.58 µM. actives 0.36% (n = 350,000). AID 720511;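 active means mean added fluorescence quench of at least 8% versus neutral control, with both replicates also reaching 8%; inconclusive means only one of the mean or replicate conditions met; inactive means mean below 8% and not both replicates reaching 8%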;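 further: cells transiently co-express mutant CFTR-F508del with the halide-sensitive YFP; corrector assay measuring rescue of mutant channel to the surface after 24 h compound exposure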
FGF22 binding = shifts melting point of recombinant human FGF22; recombinant FGF22 thermal shift, SYPRO orange fluorescence; percent of sucrose octasulfate shift, DMSO zero; activity (Tm shift, normalised), % at 9.99 µM; actives 1.5% (n = 340,000);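 active means mean Tm shift, scaled 0 neutral to 100 positive control, at about 1.3% or above, every replicate too, limit read from the data; inconclusive means no clear call, values can overlap the other calls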
Target sequence (Q9HCT0 whole entry, looked up): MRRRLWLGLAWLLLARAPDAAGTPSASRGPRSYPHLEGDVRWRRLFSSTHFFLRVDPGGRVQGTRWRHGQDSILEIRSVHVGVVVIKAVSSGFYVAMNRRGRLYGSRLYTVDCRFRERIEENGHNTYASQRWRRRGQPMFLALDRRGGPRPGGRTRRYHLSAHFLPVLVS
* marks the source's active call; other numbers are inactive results; ? = inconclusive; . = not tested or not shown; [ ] = another dose, or the depositor's remark. An excerpt weighted towards active compounds, which were near 2.7% of everything screened.

SMILES	S100A4 inh HTS	Env fusion inh	E-sel inducer	F508del corr	FGF22 binding
COC(=O)C[C@@H]1C[C@@H]2c3cc(NC(=O)Nc4ccc(OC)cc4)ccc3O[C@@H]2[C@@H](CO)O1	-21	.	0	2	.
Cn1c(CO)c(-c2ccccc2)c2cc([N+](=O)[O-])ccc21	.	-252	.	.	.
C[C@H](CO)N1C[C@H](C)[C@@H](CN(C)Cc2ccncc2)Oc2ccc(NC(=O)c3ccncc3)cc2C1=O	-7	14[16.7 µM]	.	0	0
CCc1ccccc1N(C)S(=O)(=O)c1ccc(-c2cc(C)no2)s1	-6	13	0	8.2*	0
COc1ccc(S(=O)(=O)N(C)C[C@@H]2OCCCC[C@H](C)Oc3ccc(NC(=O)CCCN(C)C)cc3C(=O)N([C@H](C)CO)C[C@@H]2C)cc1	56	3[16.7 µM]	0	0	0
Cc1cc(/C=N/NC(=O)c2ccsc2)c(C)n1-c1cnccn1	39	2	.	1	44*
CCOC(=O)C1CCN(C(=O)c2c(-c3ccccc3)noc2C)CC1	0	-2	4	6	43*
Cc1nnc(SCC(=O)N2c3ccccc3C(C)(c3ccccc3)CC2(C)C)s1 (configuration not stated)	.	62*	.	.	.
COc1ccc(S(=O)(=O)N2CCOCC2)cc1NC(=O)COC(=O)C1COc2ccccc2O1 (configuration not stated)	-12	1	118*	.	0
O=C(c1ccccc1)N1CCN(c2ncnc3sc4c(c23)CCC4)CC1	.	87*	.	.	.
C=CCN=C1NC(c2ccc(Cl)cc2)C(C(=O)OC)=C(C)N1C (configuration not stated)	-2	55*	0	-1	41
O=C(C[C@H]1C=C[C@@H](NS(=O)(=O)c2ccc(F)cc2)[C@@H](CO)O1)NCc1ccccc1F	-12	.	0	0	.
C[C@H]1CCCCO[C@@H](CN(C)C(=O)c2ccccc2)[C@@H](C)CN([C@@H](C)CO)C(=O)c2cc(NC(=O)c3ccccc3)ccc2O1	14	3[16.7 µM]	.	-5	-1
COC(CN(C)C(=O)c1ccc(CS(=O)(=O)c2ccccc2C)o1)OC	0	8	49*	0	0
C=CC[C@@H](CC(=O)N(CCO)Cc1ccccc1)C(=O)N[C@H](COC(=O)[C@@H](CC=C)Cc1ccc(F)cc1)Cc1ccccc1	5	-10	0	2	1
COc1ccc(OC)c(Nc2c3ccccc3nc3ccccc23)c1	5	13	1	-1	0
CCS(=O)(=O)Nc1ccc2c(c1)C(=O)N(C)C[C@@H](OC)[C@@H](C)CN(C(C)=O)[C@H](C)CO2	98*	3[16.7 µM]	0	2	-1
COc1ccc(-c2c(-c3cc(OC)cc(OC)c3)n(C)c3ccc(-c4ccc5c(c4)OCCO5)cc23)cc1	-14	56*	0	-1	0
O=C(O)CN1CCN(CC(=O)O)CCN(CC(=O)O)CCN(CC(=O)O)CC1	-6	-15	0	-2	0
CCc1cccc(C)c1NC(=O)CCCN1C(=O)NC(C)(C)C1=O	-16	.	27*	1	0
COc1ccc(NC(=O)Nc2ccc3c(c2)C(=O)N([C@@H](C)CO)C[C@@H](C)[C@@H](CN(C)C(=O)C2CCCCC2)OCCCC[C@@H](C)O3)cc1	1	-19[16.7 µM]	0	-1	0
C=C1C(=O)O[C@@H]2[C@H]3O[C@]3(C)CC/C=C(\C)CC[C@@H]12	-1	23	0	0	0
Cc1nn(C)c(C(=O)NNC(=S)NC2CCCCC2)c1Br	-7	-21	.	2	43*
C[C@@H]1CN([C@@H](C)CO)C(=O)c2cc(/C=C/c3ccccc3)cnc2O[C@H]1CN(C)C(=O)c1ccc(F)cc1	-3	-13[16.7 µM]	0	-3	0
COCC#Cc1ccc(CC[C@H]2O[C@H]3CC[C@@H](CO)O[C@H]3C[C@@H]2n2cc(C3CC3)nn2)cc1	5	.	.	-1	.
SMILES	S100A4 inh HTS	Env fusion inh	E-sel inducer	F508del corr	FGF22 binding
COc1cccc(-n2nnnc2SCC(=O)NCc2ccc3c(c2)OCO3)c1	-16	.	.	0	0
CCCCCCCCCn1ccc(=N)cc1	0	79*	.	-22	0
C=C[C@@H]1c2ccccc2N(S(=O)(=O)c2ccc(C)cc2)[C@H](c2ccc(C(F)(F)F)cc2)C1(C#N)C#N	-2	56*	0	-1	0
CCCCN1CC[C@H]2C=CC[C@@H](C(=O)Nc3ccc(Cl)c(C(F)(F)F)c3)[C@H]2C1=O	-4	32	0	-1	0
CCCN1[C@H](CO)[C@H](c2ccc(C3=CCCCC3)cc2)[C@@H]1CNS(C)(=O)=O	80*	.	0	2	.
CCCC#Cc1ccc2c(c1)O[C@H](CN(C)Cc1ccc3c(c1)OCO3)[C@H](C)CN([C@H](C)CO)S2(=O)=O	26	56*[16.7 µM]	.	2	-1
COc1ccc(NC(=O)c2ccc(OCC3CCCO3)cc2)cc1OC (configuration not stated)	-2	.	1	8.8*	0
Cc1cccc(NC(=O)c2nc[nH]c2C(=O)NCCCCCCNC(=O)c2[nH]cnc2C(=O)Nc2cccc(C)c2)c1	0	17	0	1	0
O=[N+]([O-])c1cccc(COc2ccccc2CN2CCOCC2)c1	-23	56*	?	-1	0
N#Cc1ccc(CN2CCN(C(=O)CNC(=O)Cc3cccc4ccccc34)CC2)cc1	5	71*	0	0	0
Cc1noc(C)c1NC(=O)Nc1ccc2c(c1)C(=O)N([C@@H](C)CO)C[C@H](C)[C@@H](CN(C)S(=O)(=O)c1ccccc1)OCCCC[C@@H](C)O2	-13	-37[16.7 µM]	0	3	.
O=C(O)c1ccccc1-c1nc(-c2ccccc2)c(-c2ccccc2)[nH]1	1	11	.	13*	0
Cc1noc(C)c1NC(=O)N(C)C[C@@H]1Oc2ccc(NC(=O)Cn3cnnn3)cc2CC(=O)N([C@H](C)CO)C[C@H]1C	.	6[16.7 µM]	0	1	0
CO[C@@H]1CC[C@@H]2CCN(C)C(=O)CCCN(C)C(=O)c3cc(C#N)ccc3OC[C@@H]1O2	2	4[16.7 µM]	0	.	0
O=C1NC(Cc2cccc(Cl)c2)COCc2cnnn2CCC1c1ccccc1 (configuration not stated)	-6	-47[16.7 µM]	0	.	0
CCCOc1ccc(Cn2cnc3ccccc32)cc1	-2	60*	.	.	.
O=C(Cc1ccccc1)N[C@@H]1C=C[C@H](CC(=O)N2CCCCC2)O[C@@H]1CO	0	57*[16.7 µM]	0	-1	1
COCCNC(=O)c1cc(S(=O)(=O)N(C)C2CCCCC2)ccc1Cl	2	57*	0	1	0
CCCC#Cc1cnc2c(c1)C(=O)N([C@H](C)CO)C[C@H](C)[C@H](CN(C)C(=O)Nc1ccc(OC)cc1)O2	0	-3[16.7 µM]	0	3	0
CCCCc1nc(SCCN2CCOCC2)c2c(=O)n(C)c(=O)n(C)c2n1	-1	9	.	-1	43*
O=C([C@@H]1[C@@H](CO)[C@@H]2Cn3c(ccc(-c4cccnc4)c3=O)[C@H]1N2Cc1ccncc1)N1CCOCC1	-3	.	0	-2	0
COc1ccc(NC(=O)N(C)C[C@@H]2Oc3c(NC(=O)Nc4c(C)noc4C)cccc3C(=O)N([C@@H](C)CO)C[C@H]2C)cc1	4	.	0	-1	0
O=C1c2cccc(OCc3ccc(F)cc3)c2CCN1Cc1ccccc1	.	77*	0	.	.
